In ChEMBL document CHEMBL3044706, “Lignans and neolignans from Brassica fruticulosa: effects on seed germination and plant growth” (2003):
Calls of active or inactive are those of the source. The calls are words filed in the database; no cut-off is given here.

What was measured:
Allium cepa [1] = experiment: Stimulation of shoot elongation in Allium cepa (onion) at 10^-4 to 10^-9 M after 7 days relative to control; type: functional, organism-based
How it was run: (§1)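 Seeds (cress 3 days, tomato 5 days, onion 7 days), 25 per 90 mm Petri dish on one Whatman No. 1 filter paper, with 5 mL test solution in 10 mM MES pH 6 (10^-4 M, diluted to 10^-9 M). Dishes were sealed and kept at 25 °C in the dark. Germination was scored daily, then root/shoot lengths were taken after freezing at -20 °C. Four replicates, expressed as % difference from control, with t-test.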

Lactuca sativa [2] = experiment: Stimulation of shoot elongation in Lactuca sativa (lettuce) at 10^-4 to 10^-9 M after 5 days relative to control; type: functional, organism-based
How it was run: (§2)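 Lettuce seeds, 25 per 50 mm Petri dish on one Whatman No. 1 filter paper, with 2.5 mL test solution in 10 mM MES pH 6 (10^-4 M, diluted to 10^-9 M). Dishes were Parafilm-sealed and kept at 25 °C in the dark. Germination was scored daily for 5 days, then root/shoot lengths were measured on plants frozen at -20 °C. Four replicates, expressed as % difference from parallel control, with Student's t-test.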

Solanum lycopersicum [3] = experiment: Inhibition of shoot elongation in Solanum lycopersicum (tomato) at 10^-4 to 10^-9 M after 5 days relative to control; type: functional, organism-based; how it was run: as §1
Solanum lycopersicum [4] = experiment: Stimulation of shoot elongation in Solanum lycopersicum (tomato) at 10^-4 to 10^-9 M after 5 days relative to control; type: functional, organism-based; how it was run: as §1
Allium cepa [5] = experiment: Inhibition of shoot elongation in Allium cepa (onion) at 10^-4 to 10^-9 M after 7 days relative to control; type: functional, organism-based; how it was run: as §1
Solanum lycopersicum [6] = experiment: Effect on seed germination in Solanum lycopersicum (tomato) at 10^-4 to 10^-9 M after 5 days relative to control; type: functional, organism-based; how it was run: as §1
Allium cepa [7] = experiment: Stimulation of root elongation in Allium cepa (onion) at 10^-4 to 10^-9 M after 7 days relative to control; type: functional, organism-based; how it was run: as §1
Allium cepa [8] = experiment: Effect on seed germination in Allium cepa (onion) at 10^-4 to 10^-9 M after 7 days relative to control; type: functional, organism-based; how it was run: as §1
Lactuca sativa [9] = experiment: Inhibition of shoot elongation in Lactuca sativa (lettuce) at 10^-4 to 10^-9 M after 5 days relative to control; type: functional, organism-based; how it was run: as §2
Lactuca sativa [10] = experiment: Effect on root elongation in Lactuca sativa (lettuce) at 10^-4 to 10^-9 M after 5 days relative to control; type: functional, organism-based; how it was run: as §2
Solanum lycopersicum [11] = experiment: Effect on root elongation in Solanum lycopersicum (tomato) at 10^-4 to 10^-9 M after 5 days relative to control; type: functional, organism-based; how it was run: as §1
Lactuca sativa [12] = experiment: Inhibition of seed germination in Lactuca sativa (lettuce) at 10^-4 to 10^-9 M after 5 days relative to control; type: functional; how it was run: as §2
Lactuca sativa [13] = experiment: Inhibition of seed germination in Lactuca sativa (lettuce) at 10^-9 M after 5 days relative to control; type: functional; details: 120 h; how it was run: as §2
Lepidium sativum [14] = experiment: Effect on seed germination in Lepidium sativum at 10^-4 to 10^-9 M after 3 days relative to control; type: functional, organism-based; how it was run: as §1
Lepidium sativum [15] = experiment: Inhibition of shoot elongation in Lepidium sativum at 10^-4 to 10^-9 M after 3 days relative to control; type: functional; how it was run: as §1
Lepidium sativum [16] = experiment: Effect on root elongation in Lepidium sativum at 10^-4 to 10^-9 M after 3 days relative to control; type: functional, organism-based; how it was run: as §1

Compound | Activity (Allium cepa [1]) | Activity (Lactuca sativa [2]) | inhibition (Solanum lycopersicum [3]) | Activity (Solanum lycopersicum [4]) | inhibition (Allium cepa [5]) | Activity (Solanum lycopersicum [6]) | Activity (Allium cepa [7]) | Activity (Allium cepa [8]) | inhibition (Lactuca sativa [9]) | Activity (Lactuca sativa [10]) | Activity (Solanum lycopersicum [11]) | inhibition (Lactuca sativa [12]) | inhibition at 0.001 µM (Lactuca sativa [13]) | Activity (Lepidium sativum [14]) | inhibition (INH) (Lepidium sativum [15]) | Activity (Lepidium sativum [16]) | inhibition (INH) (Lactuca sativa [12])
COc1cc([C@@H](O)[C@H]2CO[C@H](c3ccc(O)c(OC)c3)[C@H]2CO)ccc1O | Active | Active | Active | Active | Active | inactive | Active | inactive | Active | inactive | inactive | – | – | – | – | – | –
CCC(CC)Nc1c([N+](=O)[O-])cc(C)c(C)c1[N+](=O)[O-] | – | Active | – | – | – | – | – | – | – | inactive | – | Active | – | – | – | – | –
COc1cc([C@@H]2c3cc(O)c(OC)cc3C[C@H](CO)[C@H]2CO)ccc1O [(-)-ISOLARICIRESINOL] | Active | Active | Active | Active | Active | inactive | inactive | inactive | Active | inactive | inactive | Active | 50% | inactive | 30% | inactive | –
O=C(O)CNCP(=O)(O)O | – | Active | – | – | – | – | – | – | – | inactive | – | Active | – | – | – | – | –
COc1cc([C@@H](O)[C@@H](CO)Oc2c(OC)cc(/C=C/CO)cc2OC)ccc1O | Active | Active | Active | Active | Active | inactive | Active | inactive | Active | inactive | inactive | – | – | – | – | – | –
COc1cc([C@H](O)[C@H](CO)Oc2c(OC)cc([C@@H]3OC[C@@H]4[C@H]3CO[C@H]4c3cc(OC)c(O[C@@H](CO)[C@@H](O)c4ccc(O)c(OC)c4)c(OC)c3)cc2OC)ccc1O | Active | Active | Active | Active | Active | inactive | Active | inactive | Active | inactive | inactive | Active | – | – | – | – | –
COc1cc([C@H](O)[C@@H](CO)Oc2c(OC)cc([C@@H]3Oc4c(OC)cc(/C=C/CO)cc4[C@H]3CO)cc2OC)ccc1O | Active | Active | Active | Active | Active | inactive | Active | inactive | Active | inactive | inactive | Active | – | – | – | – | –
COc1cc(C[C@H]2CO[C@H](c3ccc(O)c(OC)c3)[C@H]2CO)ccc1O (racemic) [LARICIRESINOL] | Active | Active | Active | Active | Active | inactive | Active | inactive | Active | inactive | inactive | Active | 75% | inactive | 30% | inactive | –
COc1cc(C[C@H]2CO[C@H](c3ccc(O[C@@H](CO)[C@@H](O)c4ccc(O)c(OC)c4)c(OC)c3)[C@H]2CO)ccc1O | Active | Active | Active | Active | Active | inactive | Active | inactive | Active | inactive | inactive | Active | – | – | – | – | –
COc1cc(/C=C/C(=O)O)ccc1Oc1ccc(/C=C/C(=O)O)cc1OC | Active | Active | Active | Active | Active | inactive | Active | inactive | Active | inactive | inactive | – | – | – | – | – | –
COc1cc([C@H](O)[C@@H](CO)Oc2ccc(/C=C/CO)cc2OC)ccc1O (racemic) | Active | Active | Active | Active | Active | inactive | Active | inactive | Active | inactive | inactive | Active | – | – | – | – | –
COc1cc(C[C@@H](CO)[C@H](CO)Cc2ccc(O)c(OC)c2)ccc1O [(+)-SECOISOLARICIRESINOL] | Active | Active | Active | Active | Active | inactive | Active | inactive | Active | inactive | inactive | Active | 50% | – | – | – | –
COc1cc([C@@H]2OC[C@H]3[C@@H]2CO[C@H]3c2ccc(O)c(OC)c2)ccc1O | Active | Active | Active | Active | Active | inactive | Active | inactive | Active | inactive | inactive | – | – | – | – | – | –
COc1cc([C@@H]2Oc3c(OC)cc(/C=C/CO)cc3[C@H]2CO)ccc1O [DEHYDROCONIFERYL ALCOHOL] | Active | Active | Active | Active | Active | inactive | Active | inactive | Active | inactive | inactive | – | – | inactive | 30% | inactive | 70%
